Measurements reported in ChEMBL document CHEMBL1649574, “Prevalence and characterization of heterogeneous vancomycin-intermediate Staphylococcus aureus isolates from 14 cities in China” (2009).

Assays:
Format in all cases: functional
Staphylococcus aureus [1] = test: Antimicrobial activity against SCCmec type IV vancomycin-intermediate Staphylococcus aureus isolate 06b41 by agar dilution method
Procedure, shortened: (§1)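 Agar-dilution MICs were measured on a subset of 200 blood MRSA isolates from China. Agents: oxacillin, rifampin, gentamicin, levofloxacin, erythromycin, vancomycin, teicoplanin, tigecycline, ceftobiprole and linezolid. Phenotype came from the PAP-AUC ratio of each isolate to S. aureus Mu3 (VSSA <0.9; hVISA 0.9 to 1.3; VISA ≥1.3), read on BHI agar with 0 to 8.0 mg/liter vancomycin after 48 h at 35°C.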

Staphylococcus aureus [2] = test: Antimicrobial activity against SCCmec type III vancomycin-intermediate Staphylococcus aureus isolate b3k5923 by agar dilution method; procedure, shortened: as §1
Staphylococcus aureus [3] = test: Antimicrobial activity against SCCmec type III vancomycin-intermediate Staphylococcus aureus isolate b3k2345 by agar dilution method; procedure, shortened: as §1
Staphylococcus aureus [4] = test: Antimicrobial activity against SCCmec type III vancomycin-intermediate Staphylococcus aureus isolate zj07028 by agar dilution method; procedure, shortened: as §1
Staphylococcus aureus [5] = test: Antimicrobial activity against SCCmec type II vancomycin-intermediate Staphylococcus aureus isolate b2k4781 by agar dilution method; procedure, shortened: as §1
Staphylococcus aureus [6] = test: Antimicrobial activity against SCCmec type III vancomycin-intermediate Staphylococcus aureus isolate 15b52 by agar dilution method; procedure, shortened: as §1
Staphylococcus aureus [7] = test: Antimicrobial activity against SCCmec type II vancomycin-intermediate Staphylococcus aureus isolate 4sy39 by agar dilution method; procedure, shortened: as §1
Staphylococcus aureus [8] = test: Antimicrobial activity against SCCmec type II vancomycin-intermediate Staphylococcus aureus isolate 6zjsau7 by agar dilution method; procedure, shortened: as §1
Staphylococcus aureus [9] = test: Antimicrobial activity against SCCmec type III vancomycin-intermediate Staphylococcus aureus isolate 13b16 by agar dilution method; procedure, shortened: as §1
Staphylococcus aureus [10] = test: Antimicrobial activity against SCCmec type III vancomycin-intermediate Staphylococcus aureus isolate b4k6307 by agar dilution method; procedure, shortened: as §1
Staphylococcus aureus [11] = test: Antimicrobial activity against SCCmec type III vancomycin-intermediate Staphylococcus aureus isolate 5zjsau3 by agar dilution method; procedure, shortened: as §1
Staphylococcus aureus [12] = test: Antimicrobial activity against SCCmec type III vancomycin-intermediate Staphylococcus aureus isolate b6k1642 by agar dilution method; procedure, shortened: as §1
Staphylococcus aureus [13] = test: Antimicrobial activity against SCCmec type III vancomycin-intermediate Staphylococcus aureus isolate b2k3421 by agar dilution method; procedure, shortened: as §1
Staphylococcus aureus [14] = test: Antimicrobial activity against SCCmec type III vancomycin-intermediate Staphylococcus aureus isolate sh07043 by agar dilution method; procedure, shortened: as §1
Staphylococcus aureus [15] = test: Antimicrobial activity against SCCmec type II vancomycin-intermediate Staphylococcus aureus isolate sh06024 by agar dilution method; procedure, shortened: as §1
Staphylococcus aureus [16] = test: Antimicrobial activity against SCCmec type III vancomycin-intermediate Staphylococcus aureus isolate b5k3529 by agar dilution method; procedure, shortened: as §1
Staphylococcus aureus [17] = test: Antimicrobial activity against SCCmec type III vancomycin-intermediate Staphylococcus aureus isolate bd4768 by agar dilution method; procedure, shortened: as §1
Staphylococcus aureus [18] = test: Antimicrobial activity against SCCmec type III vancomycin-intermediate Staphylococcus aureus isolate xa07029 by agar dilution method; procedure, shortened: as §1
Staphylococcus aureus [19] = test: Antimicrobial activity against SCCmec type III vancomycin-intermediate Staphylococcus aureus isolate gz07030 by agar dilution method; procedure, shortened: as §1
Staphylococcus aureus [20] = test: Antimicrobial activity against SCCmec type III vancomycin-intermediate Staphylococcus aureus isolate b5k3578 by agar dilution method; procedure, shortened: as §1
Staphylococcus aureus [21] = test: Antimicrobial activity against SCCmec type III vancomycin-intermediate Staphylococcus aureus isolate gz06040 by agar dilution method; procedure, shortened: as §1
Staphylococcus aureus [22] = test: Antimicrobial activity against SCCmec type II vancomycin-intermediate Staphylococcus aureus isolate 4sy32 by agar dilution method; procedure, shortened: as §1
Staphylococcus aureus [23] = test: Antimicrobial activity against SCCmec type III vancomycin-intermediate Staphylococcus aureus isolate gs07022 by agar dilution method; procedure, shortened: as §1
Staphylococcus aureus [24] = test: Antimicrobial activity against SCCmec type III vancomycin-intermediate Staphylococcus aureus isolate b6k7974 by agar dilution method; procedure, shortened: as §1
Staphylococcus aureus [25] = test: Antimicrobial activity against SCCmec type III vancomycin-intermediate Staphylococcus aureus isolate gz06051 by agar dilution method; procedure, shortened: as §1
Staphylococcus aureus [26] = test: Antimicrobial activity against SCCmec type III vancomycin-intermediate Staphylococcus aureus isolate 11b091 by agar dilution method; procedure, shortened: as §1
Staphylococcus aureus [27] = test: Antimicrobial activity against SCCmec type II vancomycin-intermediate Staphylococcus aureus isolate 07b63 by agar dilution method; procedure, shortened: as §1

Measured: MIC

CO[C@H]1/C=C/O[C@@]2(C)Oc3c(C)c(O)c4c(O)c(c(/C=N/N5CCN(C)CC5)c(O)c4c3C2=O)NC(=O)/C(C)=C\C=C\[C@H](C)[C@H](O)[C@@H](C)[C@@H](O)[C@@H](C)[C@H](OC(C)=O)[C@@H]1C [RIFAMPIN]
0.5 mg/L: Staphylococcus aureus [16] | Staphylococcus aureus [20]
16 mg/L: Staphylococcus aureus [12]
> 256 mg/L: Staphylococcus aureus [15] | Staphylococcus aureus [18] | Staphylococcus aureus [25]
0.016 mg/L: Staphylococcus aureus [1] | Staphylococcus aureus [6] | Staphylococcus aureus [14]
0.008 mg/L: Staphylococcus aureus [3] | Staphylococcus aureus [5] | Staphylococcus aureus [7] | Staphylococcus aureus [8] | Staphylococcus aureus [9] | Staphylococcus aureus [11] | Staphylococcus aureus [13] | Staphylococcus aureus [21] | Staphylococcus aureus [22] | Staphylococcus aureus [23] | Staphylococcus aureus [26] | Staphylococcus aureus [27]
0.004 mg/L: Staphylococcus aureus [19]
256 mg/L: Staphylococcus aureus [2] | Staphylococcus aureus [10] | Staphylococcus aureus [17] | Staphylococcus aureus [24]
≤ 0.002 mg/L: Staphylococcus aureus [4]

GENTAMICIN
64 mg/L: Staphylococcus aureus [7] | Staphylococcus aureus [22] | Staphylococcus aureus [27]
> 256 mg/L: Staphylococcus aureus [4] | Staphylococcus aureus [5] | Staphylococcus aureus [11] | Staphylococcus aureus [12] | Staphylococcus aureus [16] | Staphylococcus aureus [19] | Staphylococcus aureus [20]
8 mg/L: Staphylococcus aureus [23]
256 mg/L: Staphylococcus aureus [6] | Staphylococcus aureus [8] | Staphylococcus aureus [9] | Staphylococcus aureus [15] | Staphylococcus aureus [17] | Staphylococcus aureus [21] | Staphylococcus aureus [24] | Staphylococcus aureus [26]
128 mg/L: Staphylococcus aureus [2] | Staphylococcus aureus [3] | Staphylococcus aureus [10] | Staphylococcus aureus [13] | Staphylococcus aureus [14] | Staphylococcus aureus [18] | Staphylococcus aureus [25]
0.25 mg/L: Staphylococcus aureus [1]
